Seven molecules from ChEMBL document CHEMBL4257497, “Design, synthesis and biological evaluation of novel 1,3-diarylpyrazoles as cyclooxygenase inhibitors, antiplatelet and anticancer agents” (Medchemcomm, 2018) can be followed below.

As a reminder, the inhibition is how much of the control response was suppressed. Usually IC50 stands for the concentration needed to halve the response being measured.

Data set [1] concerns the target T1, COX1 (Prostaglandin G/H synthase 1) (Ovis aries, UniProt P05979).
T1 sequence (P05979 whole entry): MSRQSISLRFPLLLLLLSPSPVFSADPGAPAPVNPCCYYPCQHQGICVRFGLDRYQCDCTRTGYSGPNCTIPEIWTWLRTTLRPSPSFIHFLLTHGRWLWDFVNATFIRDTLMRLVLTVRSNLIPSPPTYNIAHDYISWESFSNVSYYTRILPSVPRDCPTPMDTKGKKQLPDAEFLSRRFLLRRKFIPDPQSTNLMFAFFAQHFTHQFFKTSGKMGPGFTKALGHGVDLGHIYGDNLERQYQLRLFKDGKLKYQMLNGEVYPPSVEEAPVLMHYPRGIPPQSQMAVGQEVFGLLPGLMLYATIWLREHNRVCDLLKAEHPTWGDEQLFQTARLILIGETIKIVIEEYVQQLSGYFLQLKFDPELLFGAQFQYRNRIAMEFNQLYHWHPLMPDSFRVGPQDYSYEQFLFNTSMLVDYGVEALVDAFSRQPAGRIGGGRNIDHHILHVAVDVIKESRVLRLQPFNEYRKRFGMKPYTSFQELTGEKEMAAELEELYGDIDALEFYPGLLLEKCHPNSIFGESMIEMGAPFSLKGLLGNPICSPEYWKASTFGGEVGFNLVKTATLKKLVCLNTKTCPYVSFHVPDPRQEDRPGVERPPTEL
As to the kind of experiment: Inhibition of sheep COX1 at 10 uM assessed as reduction in PGE2 formation using arachidonic acid as substrate by enzyme immunoassay relative to control. Particulars: probe arachidonic acid; call rule not given here. The method, boiled down:
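Recombinant ovine COX-1, test agent at 10 μM, arachidonic acid as substrate. PGE2 formed is measured by competitive EIA (PGE2–acetylcholinesterase tracer, monoclonal anti-PGE2, Ellman's reagent, absorbance 412 nm) and quantified from an 8-point PGE2 standard curve. Result given as % inhibition of enzyme activity.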

The test system of data set [2] is Platelet. As to the kind of experiment: Antiplatelet activity in human platelet rich plasma assessed as inhibition of arachidonic acid-induced platelet aggregation at 100 uM preincubated for 5 mins followed by arachidonic acid addition measured for 3 mins by aggregometric analysis relative to control. The class given is functional. Put shortly:
(§1)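 Citrated venous blood (3.2% citrate, 1:9) from healthy donors free of antiplatelet drugs for 10 days; PRP from 800 rpm 10 min spin, PPP from 1500 rpm 10 min; count set to 3.8 × 10^5 platelets […]. PRP stirred at 1100 rpm, 37 °C; compound in DMSO (1% carrier) 5 min before agonist (AA final 700 μM; collagen 5 μg ml−1). Turbidimetric read, triplicate; % inhibition versus DMSO-treated maximum aggregation.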

For data set [3], the system named is Platelet. Description: Antiplatelet activity in human platelet rich plasma assessed as inhibition of collagen-induced platelet aggregation at 100 uM preincubated for 5 mins followed by arachidonic acid addition measured for 3 mins by aggregometric analysis relative to control. The class given is functional. Put shortly:
as §1

Data set [4] has as its system Platelet. Description: Antiplatelet activity in human platelet rich plasma assessed as inhibition of arachidonic acid-induced platelet aggregation preincubated for 5 mins followed by arachidonic acid addition measured for 3 mins by aggregometric analysis. The class given is functional, cell-based.
The next data set relates to Huh-7. Description: Cytotoxicity against human HuH7 cells after 72 hrs by SRB assay. The class given is functional, cell-based. The method, boiled down: (§2)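 Cells cultured in DMEM with 10% FBS, 1% non-essential amino acids, penicillin/streptomycin, 37 °C, 5% CO2. 2000–3000 cells per well seeded, grown 24 h, then exposed 72 h to compound (DMSO) at 40, 20, 10, 5, 2.5 μM. TCA fixation, 0.4% SRB stain, unbound dye washed off with 1% acetic acid, bound dye dissolved in 10 mM Tris base, absorbance 515 nm. IC50 against DMSO controls, triplicate.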
In general terms: The SRB assay estimates cell density from bound dye.

A further data set deals with MCF7. Description: Cytotoxicity against human MCF7 cells after 72 hrs by SRB assay. In kind it is functional, cell-based. The method, boiled down: as §2
In another data set the test system is HCT-116. Description: Cytotoxicity against human HCT116 cells after 72 hrs by SRB assay. In kind it is functional, cell-based. The method, boiled down: as §2
The mark [5] stands for this setting: Homo sapiens, MCF7, 72 h, read-out: IC50.
[6] abbreviates: Homo sapiens, Huh-7, 72 h, read-out: IC50.
[7] abbreviates: Homo sapiens, HCT-116, 72 h, read-out: IC50.

Turning to `CS(=O)(=O)c1ccc(-n2cc(/C=C/C(=O)NCCc3ccccn3)c(-c3cccnc3)n2)cc1`, the inhibition at 10 µM in data set [1] amounted to 54.6%. Besides, the results for the inhibition at 100 µM with Platelet [2] and in the data set on Platelet [3] were 90.7% and 78.7%, respectively. In addition, the IC50 in the data set with Platelet [4] was 10.1 µM; in the data set on Huh-7 (huh-7), “Not Active”; in the data set on MCF7 (setting [5]) it was 14.3 µM; in the data set on HCT-116 (hct-116) it was “Not Active”.

With `CS(=O)(=O)c1ccc(-n2cc(/C=C/C(=O)NCCc3ccncc3)c(-c3cccnc3)n2)cc1`, in data set [1], the inhibition at 10 µM was 7.95%. Moreover, the inhibition at 100 µM with Platelet [2] amounted to 100%; in the data set with Platelet [3], 71.8%. For the same molecule, the IC50 with Platelet [4] was 21.4 µM; with Huh-7 (setting [6]) it was 38.7 µM; in the data set with MCF7 (mcf7), “Not Active”; in the data set with HCT-116 (setting [7]), 19.8 µM.

On to `O=C(/C=C/c1cn(-c2ccccc2)nc1-c1ccncc1)NCCCn1ccnc1`, for which, in data set [1], the inhibition at 10 µM turned out to be 12.6%. Further, the values for the inhibition at 100 µM with Platelet [2] and in the data set with Platelet [3] were 90.6% and 88.9%, respectively. In addition, the IC50 in the data set with Platelet [4] was 33.6 µM; with Huh-7 (setting [6]), 6.8 µM; in the data set on MCF7 (mcf7) it was “Not Active”; in the data set with HCT-116 (setting [7]), 18.5 µM.

For the molecule `O=C(/C=C/c1cn(-c2ccccc2)nc1-c1ccncc1)NCCc1cccnc1`, in data set [1], the inhibition at 10 µM is 9.37%. For the same molecule, the inhibition at 100 µM in the data set with Platelet [2] turned out to be 93.7%; in the data set with Platelet [3], 86.9%. In addition, the IC50 was 29.1 µM with Platelet [4], “Not Active” with Huh-7 (huh-7), 16.1 µM with MCF7 (setting [5]) and 14.6 µM in the data set with HCT-116 (setting [7]).

For the molecule `O=C(/C=C/c1cn(-c2ccccc2)nc1-c1ccncc1)NCCc1ccccn1`, in data set [1], the inhibition at 10 µM came out at 13.1%. Moreover, the inhibition at 100 µM in the data set on Platelet [2] was 100%; with Platelet [3] it was 41.9%. Also, the IC50 is 32.8 µM in the data set on Platelet [4], 27.3 µM with Huh-7 (setting [6]), 12.2 µM in the data set with MCF7 (setting [5]) and “Not Active” in the data set on HCT-116 (hct-116).

Consider `O=C(/C=C/c1cn(-c2ccccc2)nc1-c1ccncc1)NCc1ccccn1`, for which the inhibition at 10 µM in data set [1] was 5.96%. Moreover, the inhibition at 100 µM with Platelet [2] was 100%; with Platelet [3], 41.6%. The IC50 is 78.3 µM with Platelet [4], 14.7 µM in the data set on Huh-7 (setting [6]), “Not Active” with MCF7 (mcf7) and 20.4 µM in the data set with HCT-116 (setting [7]).

For the molecule `CS(=O)(=O)c1ccc(-n2cc(/C=C/C(=O)NCc3cccnc3)c(-c3cccnc3)n2)cc1`, the inhibition at 10 µM in data set [1] stood at 13.1%. In addition, the values for the inhibition at 100 µM in the data set with Platelet [2] and with Platelet [3] were 90% and 64.1%, respectively. The IC50 in the data set with Platelet [4] was 49.8 µM; in the data set with Huh-7 (huh-7), “Not Active”; in the data set on MCF7 (mcf7), “Not Active”; with HCT-116 (hct-116), “Not Active”.
